In ChEMBL document CHEMBL4145568, “Antiplasmodial Diterpenoids and a Benzotropolone from Petradoria pumila” (J Nat Prod, 2018):

Columns and labels:
[1] = system: Plasmodium falciparum; assay: Antimalarial activity against Plasmodium falciparum Dd2 ring stage parasite assessed as decrease in parasite viability after 72 hrs by SYBR green 1 dye based assay; assay type: functional, organism-based
How it was run: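 Ring-stage cultures at 1% hematocrit and 1% parasitemia grown 72 h at 37 °C under 5% CO2, 5% O2, 90% N2 with increasing drug concentrations. Viability read by SYBR Green I DNA quantitation. IC50 from nonlinear regression, mean of three independent determinations each in duplicate, ± SEM.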

[2] = system: A2780; assay: Cytotoxicity against human A2780 cells assessed as inhibition of cell growth after 2 days by Alamar blue assay; assay type: functional, cell-based; conditions: A2780, 48 h
[3] = Plasmodium falciparum, Dd2, 72 h, read-out: IC50

SMILES	IC50 [1, 3]	IC50 [2]	IC50 [1]
C=C[C@](C)(O)[C@@H]1C[C@@H]2[C@@]3(C)C(=O)CCC(C)(C)[C@@H]3CC[C@@]2(C)O1	> 20 µM	> 50 µM	
C=C[C@](C)(O)[C@@H]1C[C@@H]2[C@@]3(C)[C@@H](O)CCC(C)(C)[C@@H]3CC[C@@]2(C)O1	> 20 µM	> 50 µM	
COc1cc([C@@H]2Oc3c(OC)cc(/C=C/COC(C)=O)cc3[C@H]2COC(C)=O)ccc1O			Not Active
C=C[C@@](C)(OC(C)=O)[C@@H]1C[C@@H]2[C@@]3(C)C(=O)CCC(C)(C)[C@@H]3CC[C@@]2(C)O1		> 50 µM	Not Active
COc1cc([C@@H]2Oc3c(OC)cc(/C=C/COC(=O)CC(C)C)cc3[C@H]2COC(=O)CC(C)C)ccc1O	> 20 µM		
C=C[C@@](C)(OC(C)=O)[C@@H]1C[C@@H]2[C@@]3(C)[C@@H](O)CCC(C)(C)[C@@H]3CC[C@@]2(C)O1	7.3 µM	> 50 µM	
COc1cc2c(C)cccc2ccc1=O	> 20 µM	> 50 µM	
C[C@@H]1CC[C@H]2[C@@H](C)C(=O)O[C@@H]3O[C@@]4(C)CC[C@@H]1[C@]32OO4 [ARTEMISININ]	0.0085 µM		
